In the library only some 3.1% were active in any assay of this set; here they are far more common.
CSC inhib: cancer stem cell inhibition; cancer stem cell-like cells viability, luminescence; actives 1.1% (n = 300,000); inhibition, % at 7.5 µM; in the data active means inhibition above about 75%; tested in HMLE shEcad cells
Beta apoptosis: blocks beta cell apoptosis; INS-1E cytokine-induced death, ATP luminescence, 48 h; percent of positive-control rescue, neutral wells zero; protection from apoptosis, % (no concentration beside the values); actives 0.8% (n = 300,000); AID 435005;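 active means Every replicate reaches about 75%, or at least half do and their mean reaches it too, limit read from the data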;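 further: 0% = cytokine-treated negative control wells and 100% = positive control rescue; higher means more ATP so stronger rescue from cytokine killing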
T cruzi inh: T. cruzi replication inhibition; actives 1.4% (n = 300,000); T. cruzi beta-gal in NIH3T3, luminescence, 90 h; inhibition, % (test concentration not listed);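 active means mean inhibition across valid replicates above about 55%, limit read from the data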;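 further: signal also drops with host cell toxicity which is not excluded here; 0% = plate median of DMSO wells and 100% = zero luminescence signal; higher percent means less beta-gal luminescence so fewer parasites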
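Assay system: NIH/3T3 fibroblasts plus reporter T. cruzi. Amount: NIH/3T3 cells, 5,000 per well. Buffer or medium: DMEM, 2% fetal bovine serum. Doses: compound pinned at 50 nL/well, DMSO. Schedule: ≥90 h infection period, 3 h prior cell attachment. Signal: luminescent β-galactosidase signal after 60 min lysis. Read-out: parasite load inhibition, %.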
Calb FLC: C. albicans growth modulation with fluconazole | C. albicans CaCi-2 (fluconazole-resistant clinical isolate) + fluconazole, Alamar Blue growth, 48 h | growth inhibition, % (no concentration beside the values) | actives 0.57% (n = 300,000) | AID 1979;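 active means growth inhibition above about 58% in most replicates, limit read from the data, passing the limit was not always enough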;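 further: all wells also contain fluconazole at 8 µg/ml as a sub-toxic cotreatment; 0% = median of DMSO wells and 100% = median of geldanamycin control wells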
H9c2 TAG inh: reduces triacylglycerol accumulation in H9c2 cells. Nile Red lipid (TAG) fluorescence; cells loaded with 200 µM oleic acid. inhibition, % at 12.5 µM. actives 0.66% (n = 230,000);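 active means pattern-corrected inhibition of lipid staining of at least 50% with the nuclear-stain viability signal not falling by more than 50%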;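 further: 0% = DMSO wells and 100% = triacsin C control wells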
A1 inh: inhibitors of the anti-apoptotic protein A1, read as caspase activation; MEF A1-2A-BIM cells, Caspase-Glo 3/7 luminescence, 3 h; percent of clofoctol response, vehicle zero; caspase activation, % (no concentration beside the values); actives 0.066% (n = 330,000); AID 2462;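 active means over half of replicate activation scores above 10%, or exactly half above 10 with the replicate mean above 10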
H9c2 TAG conf: triacylglycerol accumulation inhibition, confirmation. H9c2 lipid accumulation, Nile Red fluorescence; cells loaded with 200 µM oleic acid. shares compounds with H9c2 TAG inh. inhibition, % at 12.5 µM. actives 71% (n = 990);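 active means mean inhibition across replicates of 40% or more; inactive means mean inhibition below 40%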;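 further: plate controls were DMSO only wells for no effect and Triacsin C treated wells for full effect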
Numbers without * were called inactive; u = inconclusive; x = no result given; ! = a repeat was not active.

SMILES	CSC inhib	Beta apoptosis	T cruzi inh	Calb FLC	H9c2 TAG inh	A1 inh	H9c2 TAG conf
CN1CCN(C(c2ccc(Cl)cc2)c2cc(Cl)c3cccnc3c2O)CC1 (stereo not given)	-16	68	44	-6	x	0	x
Cc1cc(Nc2ccc(C)c(Cl)c2)nc(N2CCOCC2)n1	33	10	33	15	72*	0	41*
Cc1ccc(S(=O)(=O)Nc2ccccc2-c2ccccc2)cc1	43	36	-2	10	5	-1	x
O=c1cc(-c2cccc(Cl)c2)oc2cccc(O)c12	-7	2	-4	1	92*	-1	1
C[C@H](O)[C@@H]1CN2CCc3c([nH]c4ccc(-c5ccc6c(c5)OCO6)cc34)[C@@H]2C[C@@H]1N(C)C(=O)Nc1ccc(F)cc1	x	x	x	x	82*	x	69*
CC(=O)Nc1cccc(-c2csc(Nc3ncccn3)n2)c1	x	x	-13	-6	x	x	x
C=CCC[C@H](Cc1ccc(F)cc1)C(=O)OC[C@@H](NC(=O)[C@@H](CC=C)CC(=O)N(CCO)Cc1ccccc1)C(C)(C)C	51	4	x	x	87*	-1	93*
COc1ccc(NC(=O)c2cccc(OS(=O)(=O)N(C)C)c2)cc1	x	4	-34	42	x	-5	x
O=c1cc(N2CCN(c3ccccc3)CC2)[nH]c(=O)n1C1CCCCC1	49	-28	-16	-9	63*	0	30
O=C(c1cnn2c1NC(c1ccc(Br)cc1)CC2C(F)(F)F)N1CCN(C23CC4CC(CC(C4)C2)C3)CC1 (stereo not given)	22	0	13	2	54*	-1	55*
CCCCCc1ccc(-c2cn(Cc3ccc(C(=O)c4ccccc4)cc3)nn2)cc1	43	10	-11	1	61*	2	51*
CCOC(=O)C1=C(COC(=O)CCc2ccc(CC)cc2)NC(=O)NC1C (stereo not given)	x	3	x	x	0	0	x
COC(=O)c1ccc2c(c1)c(-c1ccccc1)c(-c1ccccc1)n2C	x	x	x	x	-23	x	x
CCCc1cc(N2CCCC2)n2nc(C)c(-c3ccccc3)c2n1	x	21	-11	-2	66*	-1	41*
COc1cc(C#Cc2c(-c3cncn3C)n(C)c3ccc(-c4cnc(N5CCOCC5)nc4)cc23)cc(OC)c1	x	15	x	x	73*	-5	65*
C(=N\Nc1nc(N2CCOCC2)nc(N2CCOCC2)n1)/c1ccco1	-3	-3	9	26	x	0	x
O=C(Nc1cccc(-c2csc(Nc3ccc(Cl)cc3)n2)c1)c1cccc(C(F)(F)F)c1	-18	35	44	-6	54*	0	65*
Nc1c(Cl)cc(-c2csc(N3CCCC3c3nc4cc(Cl)c(N5CCCCC5)cc4n3CCOCCO)n2)cc1Cl (stereo not given)	19	0	19	-3	75*	0	81*
Oc1cc2c(cc1CN1CCN(c3ncccn3)CC1)OCO2	-2	3	-28	12	3	u	x
COCCC(=O)N1CCC(Oc2ccc(C(=O)N3CCCCC3COC)cc2)CC1 (stereo not given)	4	1	-12	18	x	0	x
COc1ccc(-c2csc(NC(=O)c3c(OC)cccc3OC)n2)cc1	3	-5	1	5	x	1	x

Screens deposited in PubChem BioAssay by several laboratories.
